This note sets out measurements from ChEMBL document CHEMBL4680221, “Discovery of pyrazole derivatives as cellular active inhibitors of histone lysine specific demethylase 5B (KDM5B/JARID1B)” (Eur J Med Chem, 2020).

The structures appear in SMILES notation.

In assay [1] the test system is MKN-45. Briefly: Antiproliferative activity against human MKN-45 cells assessed as reduction in cell proliferation measured after 6 days by MTS assay. Conditions: MKN-45, 144 h. Format: functional, cell-based. The procedure, abridged:
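MKN45 cells were seeded at 3×10^3 cells per well and treated for 4 or 6 days, as indicated. Proliferation was read by MTS assay and IC50 derived. Three independent experiments, mean ± SD.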
A general note: Tetrazolium dyes change colour on reduction, which living cells bring about.

Assay [2] addresses T1, Lysine-specific demethylase 4A (Homo sapiens) (UniProt O75164).
T1 sequence (whole entry): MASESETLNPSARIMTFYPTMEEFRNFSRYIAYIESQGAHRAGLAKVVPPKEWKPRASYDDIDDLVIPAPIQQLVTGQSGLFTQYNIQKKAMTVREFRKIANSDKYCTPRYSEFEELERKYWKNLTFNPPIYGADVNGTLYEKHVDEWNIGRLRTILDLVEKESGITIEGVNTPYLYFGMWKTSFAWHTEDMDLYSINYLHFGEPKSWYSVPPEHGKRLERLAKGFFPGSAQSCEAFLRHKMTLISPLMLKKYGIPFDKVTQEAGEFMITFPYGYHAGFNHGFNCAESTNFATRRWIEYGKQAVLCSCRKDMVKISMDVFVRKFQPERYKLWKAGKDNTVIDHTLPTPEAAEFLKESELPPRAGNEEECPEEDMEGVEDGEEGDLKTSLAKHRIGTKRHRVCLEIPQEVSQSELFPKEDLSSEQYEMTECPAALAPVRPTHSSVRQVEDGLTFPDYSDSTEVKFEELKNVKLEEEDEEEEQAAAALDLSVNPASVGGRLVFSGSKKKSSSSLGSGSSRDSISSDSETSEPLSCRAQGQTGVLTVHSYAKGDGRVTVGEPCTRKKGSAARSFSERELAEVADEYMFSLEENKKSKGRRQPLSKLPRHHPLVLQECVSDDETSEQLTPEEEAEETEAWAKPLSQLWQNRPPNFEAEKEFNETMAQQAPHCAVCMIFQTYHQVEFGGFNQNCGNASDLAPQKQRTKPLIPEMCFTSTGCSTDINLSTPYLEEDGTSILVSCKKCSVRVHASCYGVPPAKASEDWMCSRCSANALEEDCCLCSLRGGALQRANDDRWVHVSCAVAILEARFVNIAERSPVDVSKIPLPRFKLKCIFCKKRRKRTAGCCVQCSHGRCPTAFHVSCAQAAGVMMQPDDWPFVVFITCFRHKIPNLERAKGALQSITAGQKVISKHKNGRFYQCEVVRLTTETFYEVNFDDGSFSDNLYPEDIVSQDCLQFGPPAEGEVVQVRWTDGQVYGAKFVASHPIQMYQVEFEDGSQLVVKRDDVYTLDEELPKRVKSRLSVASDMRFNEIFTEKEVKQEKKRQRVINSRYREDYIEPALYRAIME
Briefly: Inhibition of KDM4A (unknown origin) at 1 uM relative to control.

Assay [3] deals with T2, Lysine-specific demethylase 4C (Homo sapiens) (UniProt Q9H3R0).
T2 sequence (whole entry): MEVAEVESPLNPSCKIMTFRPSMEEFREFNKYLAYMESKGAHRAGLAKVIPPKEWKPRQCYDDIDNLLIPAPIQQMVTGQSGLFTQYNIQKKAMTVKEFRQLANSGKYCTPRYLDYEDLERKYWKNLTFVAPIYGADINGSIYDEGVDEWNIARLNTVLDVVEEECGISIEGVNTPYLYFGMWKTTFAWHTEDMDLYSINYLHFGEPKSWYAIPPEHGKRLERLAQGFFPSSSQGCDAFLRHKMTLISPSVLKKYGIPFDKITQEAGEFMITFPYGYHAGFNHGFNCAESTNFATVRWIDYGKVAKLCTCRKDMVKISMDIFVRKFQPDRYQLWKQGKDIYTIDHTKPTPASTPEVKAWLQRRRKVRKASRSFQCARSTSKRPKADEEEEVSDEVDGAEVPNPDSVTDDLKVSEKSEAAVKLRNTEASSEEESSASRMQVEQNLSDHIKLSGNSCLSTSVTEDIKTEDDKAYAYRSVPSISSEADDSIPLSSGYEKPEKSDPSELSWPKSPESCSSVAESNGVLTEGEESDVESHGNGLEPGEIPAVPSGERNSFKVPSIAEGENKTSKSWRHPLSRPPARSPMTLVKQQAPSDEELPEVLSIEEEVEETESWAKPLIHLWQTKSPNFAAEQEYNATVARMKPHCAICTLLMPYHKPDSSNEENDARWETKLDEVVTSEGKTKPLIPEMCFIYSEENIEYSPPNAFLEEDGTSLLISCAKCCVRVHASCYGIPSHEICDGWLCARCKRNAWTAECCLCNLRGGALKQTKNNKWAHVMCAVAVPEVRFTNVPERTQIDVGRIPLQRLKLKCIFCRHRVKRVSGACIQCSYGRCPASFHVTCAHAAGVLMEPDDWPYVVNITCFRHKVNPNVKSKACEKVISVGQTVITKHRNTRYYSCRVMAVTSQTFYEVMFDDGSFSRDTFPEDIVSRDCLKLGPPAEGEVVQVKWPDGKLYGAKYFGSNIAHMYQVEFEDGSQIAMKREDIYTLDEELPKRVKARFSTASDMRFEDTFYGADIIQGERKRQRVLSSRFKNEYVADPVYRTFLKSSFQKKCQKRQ
The assay can be described thus: Inhibition of KDM4C (unknown origin) at 1 uM relative to control.

In assay [4] the target is T3, Lysine-specific demethylase 6B (Homo sapiens, UniProt O15054). Briefly: Inhibition of KDM6B (unknown origin) at 1 uM relative to control.
T3 sequence (O15054 whole entry): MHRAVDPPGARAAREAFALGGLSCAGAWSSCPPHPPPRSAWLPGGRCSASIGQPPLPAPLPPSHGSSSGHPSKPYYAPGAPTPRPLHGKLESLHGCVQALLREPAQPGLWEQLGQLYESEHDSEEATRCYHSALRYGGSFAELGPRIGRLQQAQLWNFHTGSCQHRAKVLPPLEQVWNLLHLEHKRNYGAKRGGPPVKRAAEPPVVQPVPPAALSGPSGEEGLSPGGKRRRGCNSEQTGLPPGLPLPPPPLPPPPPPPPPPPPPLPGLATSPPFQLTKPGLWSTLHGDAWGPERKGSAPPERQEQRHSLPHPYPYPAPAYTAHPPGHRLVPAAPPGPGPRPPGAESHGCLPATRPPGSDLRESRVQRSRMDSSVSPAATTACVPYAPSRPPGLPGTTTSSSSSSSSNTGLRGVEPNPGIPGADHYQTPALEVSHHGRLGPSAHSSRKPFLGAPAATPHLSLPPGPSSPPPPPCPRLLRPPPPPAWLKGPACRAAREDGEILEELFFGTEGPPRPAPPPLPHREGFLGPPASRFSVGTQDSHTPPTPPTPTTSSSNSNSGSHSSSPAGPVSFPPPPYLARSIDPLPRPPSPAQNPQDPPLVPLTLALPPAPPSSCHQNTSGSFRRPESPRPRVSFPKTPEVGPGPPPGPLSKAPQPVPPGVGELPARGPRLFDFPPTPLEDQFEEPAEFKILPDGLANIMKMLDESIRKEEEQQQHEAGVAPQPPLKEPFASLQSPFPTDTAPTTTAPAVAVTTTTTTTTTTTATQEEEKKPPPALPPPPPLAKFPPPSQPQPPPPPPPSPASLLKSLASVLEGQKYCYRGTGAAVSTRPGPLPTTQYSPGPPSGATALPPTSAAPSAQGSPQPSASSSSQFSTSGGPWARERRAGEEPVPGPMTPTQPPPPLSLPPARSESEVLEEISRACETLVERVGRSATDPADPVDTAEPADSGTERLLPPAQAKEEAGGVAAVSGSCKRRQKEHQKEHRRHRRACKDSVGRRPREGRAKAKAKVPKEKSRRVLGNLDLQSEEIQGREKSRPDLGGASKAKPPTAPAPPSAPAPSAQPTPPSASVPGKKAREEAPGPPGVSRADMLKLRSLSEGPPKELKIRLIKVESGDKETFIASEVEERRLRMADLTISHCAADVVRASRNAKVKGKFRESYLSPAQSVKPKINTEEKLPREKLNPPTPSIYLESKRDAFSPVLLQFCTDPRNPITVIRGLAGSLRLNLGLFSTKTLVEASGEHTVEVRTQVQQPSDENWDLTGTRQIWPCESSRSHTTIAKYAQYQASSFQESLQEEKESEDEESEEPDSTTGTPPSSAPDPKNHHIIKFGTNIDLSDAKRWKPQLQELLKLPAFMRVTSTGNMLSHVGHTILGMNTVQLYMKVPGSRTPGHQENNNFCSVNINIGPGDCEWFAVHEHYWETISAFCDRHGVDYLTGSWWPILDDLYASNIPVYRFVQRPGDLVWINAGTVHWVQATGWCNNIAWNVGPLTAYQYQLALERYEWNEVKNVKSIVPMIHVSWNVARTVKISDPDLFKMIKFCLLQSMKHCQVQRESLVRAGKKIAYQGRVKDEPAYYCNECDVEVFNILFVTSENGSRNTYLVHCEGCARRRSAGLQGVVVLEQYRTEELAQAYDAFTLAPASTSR
The target of assay [5] is T2, Lysine-specific demethylase 4C (Homo sapiens). The assay can be described thus: Inhibition of KDM4C (unknown origin) at 0.01 uM relative to control.
The target of assay [6] is Lysine-specific demethylase 5C (Homo sapiens, UniProt P41229). Briefly: Inhibition of KDM5C (unknown origin).
Assay [7] deals with MKN-45. Briefly: Antimigratory activity in human MKN-45 cells measured after 24 hrs by transwell assay. Format: functional, cell-based.
The target of assay [8] is T4, Lysine-specific demethylase 5B (Homo sapiens, UniProt Q9UGL1). Briefly: Inhibition of KDM5B in human MKN-45 cells assessed as increase in H3K4me3 accumulation measured after 5 days by Hoechst 33342 staining based immunofluorescence assay. The class given is cell-based. Conditions: time 5.0 day. An outline of the steps: (§1)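 MKN45 cells were seeded and left 24 h, then treated for 5 days. Cells were fixed in 4% paraformaldehyde, permeabilised with 0.1% Triton X-100 for 20 min and blocked with 5% BSA for 1 h. H3K4me2 or H3K4me3 primary antibody was applied at 4°C overnight, followed by Alexa Fluor 488 secondary and Hoechst 33342 (5 µg/mL) nuclear stain. Signal was quantified by high content imaging; three independent experiments.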
T4 sequence (Q9UGL1 whole entry): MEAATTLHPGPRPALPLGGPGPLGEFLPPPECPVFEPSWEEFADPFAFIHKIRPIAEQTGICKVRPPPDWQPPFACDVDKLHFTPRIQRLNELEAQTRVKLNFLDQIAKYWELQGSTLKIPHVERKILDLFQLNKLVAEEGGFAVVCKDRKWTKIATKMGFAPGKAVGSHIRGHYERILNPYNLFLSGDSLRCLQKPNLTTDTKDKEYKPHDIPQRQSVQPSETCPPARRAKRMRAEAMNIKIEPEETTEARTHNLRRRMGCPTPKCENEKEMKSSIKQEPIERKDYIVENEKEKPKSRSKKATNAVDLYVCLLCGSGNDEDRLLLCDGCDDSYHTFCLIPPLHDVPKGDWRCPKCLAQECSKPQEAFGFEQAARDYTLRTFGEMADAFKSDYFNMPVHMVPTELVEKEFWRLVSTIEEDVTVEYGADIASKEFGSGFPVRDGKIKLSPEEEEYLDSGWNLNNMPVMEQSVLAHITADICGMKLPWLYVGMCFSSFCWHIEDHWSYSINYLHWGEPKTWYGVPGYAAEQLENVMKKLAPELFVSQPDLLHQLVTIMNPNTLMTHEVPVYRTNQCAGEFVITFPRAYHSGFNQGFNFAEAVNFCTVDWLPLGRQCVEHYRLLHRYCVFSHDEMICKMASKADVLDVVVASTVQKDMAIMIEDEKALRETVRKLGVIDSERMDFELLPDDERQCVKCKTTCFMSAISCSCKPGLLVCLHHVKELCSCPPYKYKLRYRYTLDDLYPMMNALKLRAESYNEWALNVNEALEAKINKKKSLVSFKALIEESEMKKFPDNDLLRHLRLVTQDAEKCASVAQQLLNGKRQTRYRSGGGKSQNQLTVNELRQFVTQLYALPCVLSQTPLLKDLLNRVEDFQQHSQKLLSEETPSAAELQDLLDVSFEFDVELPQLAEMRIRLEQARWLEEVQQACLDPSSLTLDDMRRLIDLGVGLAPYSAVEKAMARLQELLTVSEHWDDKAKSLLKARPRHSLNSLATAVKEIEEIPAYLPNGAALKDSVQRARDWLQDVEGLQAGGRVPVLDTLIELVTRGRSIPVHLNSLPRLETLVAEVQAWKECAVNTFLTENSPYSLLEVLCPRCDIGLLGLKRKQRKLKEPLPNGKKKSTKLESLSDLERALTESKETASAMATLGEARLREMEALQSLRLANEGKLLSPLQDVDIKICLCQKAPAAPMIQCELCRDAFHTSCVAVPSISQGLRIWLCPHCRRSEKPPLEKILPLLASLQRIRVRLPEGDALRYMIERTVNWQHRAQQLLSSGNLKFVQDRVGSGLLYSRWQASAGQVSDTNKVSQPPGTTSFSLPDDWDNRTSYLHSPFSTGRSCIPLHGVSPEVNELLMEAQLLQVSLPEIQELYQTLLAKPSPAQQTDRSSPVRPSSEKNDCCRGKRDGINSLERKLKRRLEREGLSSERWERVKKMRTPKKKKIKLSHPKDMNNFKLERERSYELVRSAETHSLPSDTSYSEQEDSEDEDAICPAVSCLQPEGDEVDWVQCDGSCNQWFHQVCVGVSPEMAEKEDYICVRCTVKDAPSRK

Assay [9] concerns the target T1, Lysine-specific demethylase 4A (Homo sapiens). Briefly: Inhibition of KDM4A (unknown origin) at 0.01 uM relative to control.
For assay [10], the target named is T5, Lysine-specific demethylase 5A (Homo sapiens, UniProt P29375). Briefly: Inhibition of KDM5A (unknown origin).
T5 sequence (P29375 whole entry): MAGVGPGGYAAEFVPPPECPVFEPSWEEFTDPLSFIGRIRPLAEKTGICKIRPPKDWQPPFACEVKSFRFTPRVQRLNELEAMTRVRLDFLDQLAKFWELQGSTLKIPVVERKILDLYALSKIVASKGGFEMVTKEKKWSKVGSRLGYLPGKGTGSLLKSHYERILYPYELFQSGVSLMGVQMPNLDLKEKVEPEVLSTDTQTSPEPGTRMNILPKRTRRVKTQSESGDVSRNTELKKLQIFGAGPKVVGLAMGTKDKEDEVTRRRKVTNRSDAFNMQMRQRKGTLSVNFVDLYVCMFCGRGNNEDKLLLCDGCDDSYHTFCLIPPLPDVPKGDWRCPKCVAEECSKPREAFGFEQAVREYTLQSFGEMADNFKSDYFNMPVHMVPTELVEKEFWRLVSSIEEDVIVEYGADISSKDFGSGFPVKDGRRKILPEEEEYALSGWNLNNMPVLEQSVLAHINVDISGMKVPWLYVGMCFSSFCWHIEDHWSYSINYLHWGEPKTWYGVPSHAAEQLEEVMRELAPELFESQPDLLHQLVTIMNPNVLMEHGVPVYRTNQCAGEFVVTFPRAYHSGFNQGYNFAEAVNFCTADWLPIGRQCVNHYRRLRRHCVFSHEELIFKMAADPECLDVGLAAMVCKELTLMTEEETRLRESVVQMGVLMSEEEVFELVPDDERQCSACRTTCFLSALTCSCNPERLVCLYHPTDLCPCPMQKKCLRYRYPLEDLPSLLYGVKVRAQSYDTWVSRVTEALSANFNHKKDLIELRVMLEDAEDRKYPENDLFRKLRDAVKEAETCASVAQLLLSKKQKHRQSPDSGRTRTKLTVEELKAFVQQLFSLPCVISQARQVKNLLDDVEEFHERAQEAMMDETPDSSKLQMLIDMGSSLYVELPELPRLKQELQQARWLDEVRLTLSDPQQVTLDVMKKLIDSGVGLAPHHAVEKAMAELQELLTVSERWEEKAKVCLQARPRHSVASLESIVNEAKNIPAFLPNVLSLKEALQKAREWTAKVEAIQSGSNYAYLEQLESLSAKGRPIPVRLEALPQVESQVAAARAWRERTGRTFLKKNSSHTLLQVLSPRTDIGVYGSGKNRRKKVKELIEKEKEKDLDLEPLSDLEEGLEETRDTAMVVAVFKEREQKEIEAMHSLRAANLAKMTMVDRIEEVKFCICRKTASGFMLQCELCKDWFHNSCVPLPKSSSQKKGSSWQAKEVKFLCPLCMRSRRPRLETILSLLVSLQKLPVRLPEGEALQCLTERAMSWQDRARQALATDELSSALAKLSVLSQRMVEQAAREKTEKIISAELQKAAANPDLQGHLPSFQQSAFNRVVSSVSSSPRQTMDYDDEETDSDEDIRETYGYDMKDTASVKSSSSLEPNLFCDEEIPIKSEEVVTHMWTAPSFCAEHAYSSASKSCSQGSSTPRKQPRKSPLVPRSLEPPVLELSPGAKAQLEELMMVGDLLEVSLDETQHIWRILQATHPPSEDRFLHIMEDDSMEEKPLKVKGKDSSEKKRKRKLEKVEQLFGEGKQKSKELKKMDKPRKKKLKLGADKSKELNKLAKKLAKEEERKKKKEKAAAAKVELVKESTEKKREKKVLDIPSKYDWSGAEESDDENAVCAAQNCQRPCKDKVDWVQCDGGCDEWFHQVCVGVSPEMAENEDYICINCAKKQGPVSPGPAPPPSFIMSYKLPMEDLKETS
Assay [11] addresses T4, Lysine-specific demethylase 5B. The assay can be described thus: Inhibition of KDM5B in human MKN-45 cells assessed as increase in H3K4me2 accumulation measured after 5 days by Hoechst 33342 staining based immunofluorescence assay. Format: cell-based. Conditions: time 5.0 day. An outline of the steps: as §1
Assay [12] has as its target T3, Lysine-specific demethylase 6B. Briefly: Inhibition of KDM6B (unknown origin) at 0.25 uM relative to control.
For assay [13], the target named is T5, Lysine-specific demethylase 5A. The assay can be described thus: Inhibition of KDM5A (unknown origin) at 1 uM relative to control.

A word on the IC50: it is the midpoint of a concentration-inhibition curve. In general, inhibition refers to the relative decrease from the control value, in per cent. Take `COc1ccc(-n2cc(C(=O)NCC(C)(C)N3CCOCC3)c(-c3ccccc3)n2)cc1`: the figures for the IC50 (in the assay on MKN-45 [1]; in [6]; in assay [10]) were 20600 nM, 24.8 nM and 24.9 nM, respectively. Further, the inhibition was 56.2% in [2]; 50.1% in assay [3]; 19.6% in assay [4]; 3.52% in assay [5]; “Dose-dependent effect” in assay [8]; 5.12% in assay [9]. Besides, the inhibition entry in assay [11] is “Dose-dependent effect”; in assay [12], 12.4%; in [13], 79.3%. For the same molecule, the Activity result in the assay with MKN-45 [7] is “Dose-dependent effect”.
